Data reported in ChEMBL document CHEMBL1629579, “Correlating echinocandin MIC and kinetic inhibition of fks1 mutant glucan synthases for Candida albicans: implications for interpretive breakpoints” (Antimicrob Agents Chemother, 2009).
Values after ≈ are worked out from the molar mass of the structure shown. Numbered stars: 1 amine (or outer) side, 2 acyl side, 3 side chain; on linkers, the order of the positions; unused ones are H or OH. Bridge positions count the residues as written; N and C are the ends. Square brackets hold non-standard residues; d marks the D form. Peptide text beside a SMILES is read from it. * marks the point of attachment. hTyr(3S-OH,4S-OH,3'-OSO3H) = N[C@H](C(=O)O)[C@H](O)[C@@H](O)c1ccc(O)c(OS(=O)(=O)O)c1; Orn(4R-OH,5R-OH) = O=C([C@H](C[C@@H](O)[C@@H](O)N[*:3])N[*:1])[*:2]; Pro(3S-OH,4S-Me) = C[C@H]1CN[C@H](C(=O)O)[C@H]1O; X1 = CCCCCOc1ccc(-c2cc(-c3ccc(C(=O)*)cc3)no2)cc1; Gln(3R-OH) = NC(=O)C[C@@H](O)[C@H](N)C(=O)O; Hyp = O=C(O)[C@@H]1C[C@@H](O)CN1

What was measured:
Candida albicans [1] = assay: Antimicrobial activity against Candida albicans SC5314 by M27-A3 method in presence of 50% human serum; assay type: functional
In short: (§1)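 Broth microdilution per CLSI M27-A3 in RPMI 1640, done in triplicate on three separate days. Each strain was tested with and without 50% human serum. C. krusei ATCC 6258 and C. parapsilosis ATCC 22019 served as QC strains. Arithmetic means are reported, and geometric means were used for comparison.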

Candida albicans [2] = assay: Antimicrobial activity against Candida albicans 1002 by M27-A3 method in presence of 50% human serum; assay type: functional; in short: as §1
Candida albicans [3] = assay: Antimicrobial activity against Candida albicans 3795 by M27-A3 method; assay type: functional
In short: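 Broth microdilution per CLSI M27-A3 in RPMI 1640, with and without 50% human serum, in triplicate. C. krusei ATCC 6258 and C. parapsilosis ATCC 22019 served as quality-control strains. MIC reported as arithmetic mean of three repetitions on separate days.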

Candida albicans [4] = assay: Antimicrobial activity against Candida albicans 2762 harboring FKS1 T1922C mutant gene and FKS1 hotspot1 F641S mutant gene by M27-A3 method; assay type: functional; in short: as §1
Candida albicans [5] = assay: Antimicrobial activity against Candida albicans 205 harboring FKS1 T1933C mutant gene and FKS1 hotspot1 S645P mutant gene by M27-A3 method; assay type: functional; in short: as §1
Candida albicans [6] = assay: Antimicrobial activity against Candida albicans 5415 harboring FKS1 T1933C mutant gene and FKS1 hotspot1 S645P mutant gene by M27-A3 method in presence of 50% human serum; assay type: functional; in short: as §1
Candida albicans [7] = assay: Antimicrobial activity against Candida albicans 89 harboring FKS1 C1934A mutant gene and FKS1 hotspot1 S645Y mutant gene by M27-A3 method in presence of 50% human serum; assay type: functional; in short: as §1
Candida albicans [8] = assay: Antimicrobial activity against Candida albicans 85 harboring FKS1 C1934T mutant gene and FKS1 hotspot1 S645F mutant gene by M27-A3 method; assay type: functional; in short: as §1
Candida albicans [9] = assay: Antimicrobial activity against Candida albicans 85 harboring FKS1 C1934T mutant gene and FKS1 hotspot1 S645F mutant gene by M27-A3 method in presence of 50% human serum; assay type: functional; in short: as §1
Candida albicans [10] = assay: Antimicrobial activity against Candida albicans 149 harboring FKS1 G1942T mutant gene and FKS1 hotspot1 D648Y mutant gene by M27-A3 method in presence of 50% human serum; assay type: functional; in short: as §1
Candida albicans [11] = assay: Antimicrobial activity against Candida albicans 121 harboring FKS1 G4082A mutant gene and FKS1 hotspot2 R1361H mutant gene by M27-A3 method in presence of 50% human serum; assay type: functional; in short: as §1
Candida albicans [12] = assay: Antimicrobial activity against Candida albicans A15 harboring FKS1 T1933Y mutant gene and FKS1 hotspot1 S645S/P mutant gene by M27-A3 method in presence of 50% human serum; assay type: functional; in short: as §1
Candida albicans [13] = assay: Antimicrobial activity against Candida albicans A15-10 harboring FKS1 T1933C mutant gene and FKS1 hotspot1 S645P mutant gene by M27-A3 method; assay type: functional; in short: as §1
[14] = Inhibition of Candida albicans 1002 1,3-beta-D-glucan synthase subunit FKS1p
In short: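 Product-entrapped glucan synthase from YPD-grown cells (37°C, early stationary phase) in a filtration polymerization assay with [3H]UDPG. Echinocandin serial dilutions were added, with 1% DMSO in controls for anidulafungin. Reactions were started with enzyme, run 60 min at 25°C and stopped on ice. IC50 came from a variable-slope sigmoidal fit, in triplicate.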

[15] = Inhibition of Candida albicans 205 1,3-beta-D-glucan synthase subunit FKS1p T1933C mutant
In short: (§2)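 Enzyme is product-entrapped 1,3-β-D-glucan synthase, enriched from membranes of each strain grown at 37°C with shaking in YPD broth to early stationary phase. Filtration polymerization assay uses [3H]UDPG, started by adding enzyme and run 60 min at 25°C. Echinocandins are added as serial dilutions, with 1% DMSO controls for anidulafungin. IC50 is from a variable-slope sigmoidal fit; values are triplicate arithmetic means.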

[16] = Inhibition of Candida albicans 5415 1,3-beta-D-glucan synthase subunit FKS1p T1933C mutant; in short: as §2
[17] = Inhibition of Candida albicans 89 1,3-beta-D-glucan synthase subunit FKS1p C1934A mutant; in short: as §2
[18] = Inhibition of Candida albicans 85 1,3-beta-D-glucan synthase subunit FKS1p C1934T mutant; in short: as §2
[19] = Inhibition of Candida albicans 194 1,3-beta-D-glucan synthase subunit FKS1p C1934T/G4082R mutant; in short: as §2
[20] = Inhibition of Candida albicans 90 1,3-beta-D-glucan synthase subunit FKS1p G4082R mutant; in short: as §2
[21] = Inhibition of Candida albicans A15-10 1,3-beta-D-glucan synthase subunit FKS1p T1933C mutant; in short: as §2
Candida albicans SC5314 = assay: Activity at Candida albicans SC5314 1,3-beta-D-glucan synthase subunit FKS1p
In short: (§3)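 Glucan synthase from cells grown at 37°C with vigorous shaking to early stationary phase in YPD. Membrane enzyme enriched by product entrapment. Serial echinocandin dilutions; ANF controls held 1% DMSO. Reaction started by adding enzyme, run 60 min at 25°C in a filtration polymerization assay, stopped on ice. IC50 from a variable-slope sigmoidal fit; means of three repetitions on separate days.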

Candida albicans [22] = assay: Activity at Candida albicans 36082 1,3-beta-D-glucan synthase subunit FKS1p; in short: as §3
Candida albicans [23] = assay: Activity at Candida albicans 90028 1,3-beta-D-glucan synthase subunit FKS1p; in short: as §3
Candida albicans [24] = assay: Activity at Candida albicans 3795 1,3-beta-D-glucan synthase subunit FKS1p; in short: as §3
Candida albicans [25] = assay: Activity at Candida albicans 119 1,3-beta-D-glucan synthase subunit FKS1p T1921C mutant
In short: (§4)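 Product-entrapped 1,3-β-D-glucan synthase from cells grown in YPD at 37°C to early stationary phase. Wells held 50 mM HEPES pH 7.5, 10% glycerol, 1.5 mg/ml BSA, 25 mM KF, 1 mM EDTA, 25 μM GTP-γ-S, 1 μg enzyme and [3H]UDPG (0.015–2 mM). Reactions ran 60 min at 25°C. Vmax and Km came from Lineweaver-Burke plots, in triplicate.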

Candida albicans [26] = assay: Activity at Candida albicans 177 1,3-beta-D-glucan synthase subunit FKS1p T1922C mutant; in short: as §4
Candida albicans [27] = assay: Activity at Candida albicans 205 1,3-beta-D-glucan synthase subunit FKS1p T1933C mutant; in short: as §4
Candida albicans [28] = assay: Activity at Candida albicans 5415 1,3-beta-D-glucan synthase subunit FKS1p T1933C mutant; in short: as §4
Candida albicans [29] = assay: Activity at Candida albicans 90 1,3-beta-D-glucan synthase subunit FKS1p G4082R mutant; in short: as §4

**Q.** Which results are given for `CCCCCOc1ccc(-c2cc(-c3ccc(C(=O)N[C@H]4C[C@@H](O)[C@@H](O)NC(=O)[C@@H]5[C@@H](O)[C@@H](C)CN5C(=O)[C@H]([C@H](O)CC(N)=O)NC(=O)[C@H]([C@H](O)[C@@H](O)c5ccc(O)c(OS(=O)(=O)O)c5)NC(=O)[C@@H]5C[C@@H](O)CN5C(=O)[C@H]([C@@H](C)O)NC4=O)cc3)no2)cc1` [MICAFUNGIN] (X1-[Orn(4R-OH,5R-OH)]T[Hyp][hTyr(3S-OH,4S-OH,3'-OSO3H)][Gln(3R-OH)][Pro(3S-OH,4S-Me)]; lactam 1-C)?
**A.** MIC (Candida albicans [1]): 0.5 µg/mL; MIC (Candida albicans [2]): 0.5 µg/mL; MIC (Candida albicans [3]): 0.03 µg/mL (≈ 0.0236 µM); MIC (Candida albicans [4]): 1 µg/mL (≈ 0.787 µM); MIC (Candida albicans [5]): 4 µg/mL (≈ 3.15 µM); MIC (Candida albicans [6]): 8 µg/mL; MIC (Candida albicans [7]): 8 µg/mL; MIC (Candida albicans [8]): 2.67 µg/mL (≈ 2.1 µM); MIC (Candida albicans [9]): 8 µg/mL; MIC (Candida albicans [10]): 4 µg/mL; MIC (Candida albicans [11]): 8 µg/mL; MIC (Candida albicans [12]): 2 µg/mL; MIC (Candida albicans [13]): 4 µg/mL (≈ 3.15 µM); IC50 [14]: 53.34 ng/mL (≈ 0.042 µM); Ki [14]: 34.52 ng/mL (≈ 0.0272 µM); IC50 [15]: 1085 ng/mL (≈ 0.854 µM); Ki [15]: 2673.63 ng/mL (≈ 2.1 µM); IC50 [16]: 1254 ng/mL (≈ 0.987 µM); Ki [16]: 2753.01 ng/mL (≈ 2.17 µM); IC50 [17]: 2533 ng/mL (≈ 1.99 µM); Ki [17]: 867.13 ng/mL (≈ 0.683 µM); IC50 [18]: 449.8 ng/mL (≈ 0.354 µM); Ki [18]: 1289.19 ng/mL (≈ 1.01 µM); IC50 [19]: 1765 ng/mL (≈ 1.39 µM); Ki [19]: 493.83 ng/mL (≈ 0.389 µM); IC50 [20]: 77.39 ng/mL (≈ 0.0609 µM); Ki [20]: 264.73 ng/mL (≈ 0.208 µM); IC50 [21]: 1194 ng/mL (≈ 0.94 µM); Ki [21]: 2249.5 ng/mL (≈ 1.77 µM); Km (Candida albicans SC5314): 125 µM; Vmax (Candida albicans SC5314): 6.72 nmol/min; Km (Candida albicans [22]): 89 µM; Vmax (Candida albicans [22]): 5.87 nmol/min; Km (Candida albicans [23]): 67 µM; Vmax (Candida albicans [23]): 4.71 nmol/min; Km (Candida albicans [24]): 88 µM; Vmax (Candida albicans [24]): 6.63 nmol/min; Km (Candida albicans [25]): 54 µM; Vmax (Candida albicans [25]): 2.54 nmol/min; Km (Candida albicans [26]): 50 µM; Vmax (Candida albicans [26]): 4.4 nmol/min; Km (Candida albicans [27]): 116 µM; Vmax (Candida albicans [27]): 5.54 nmol/min; Km (Candida albicans [28]): 98 µM; Vmax (Candida albicans [28]): 3.12 nmol/min; Km (Candida albicans [29]): 31 µM; Vmax (Candida albicans [29]): 2.36 nmol/min
